Compound activity (PubChem BioAssay)
DNMT1 inh = inhibitors of human DNMT1; DNMT1 molecular beacon, Hinp1I cleavage, fluorescence; inhibition (reported as % activation of signal), % at 10 µM; 0.83% of 360,000 active; AID 588458; in the data active means inhibition above about 50%
LMPTP block = LMPTP (human) inhibition | inhibition, % at 20 µM | P24666 | 0.22% of 360,000 active | recombinant LMPTP-A, OMFP fluorogenic substrate, fluorescence intensity;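 active means compounds that cut the enzyme signal by at least half of the control window in the single-dose screen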;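 further: plate controls were DMSO wells with enzyme plus substrate for no effect and substrate without enzyme for full effect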
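Test system: LMPTP-A, protein tyrosine phosphatase of low molecular weight; Input: 0.625 nM enzyme; Incubation: 50 min dark incubation at room temperature; Signal: endpoint fluorescence intensity from OMFP dephosphorylation; Read-out basis: % inhibition versus control wells.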
SUMO1 PPI mod = modulators of human SUMO1-mediated protein-protein interactions; P63165; SUMO1 binding to a labelled peptide, TR-FRET, 1 h; inhibition, % at 20 µM; 0.33% of 360,000 active; AID 602429; in the data active means inhibition above about 37%
Scp1 inh = blocks human Scp-1 phosphatase activity. Recombinant Scp1, phosphopeptide, malachite green phosphate absorbance. 0.88% of 340,000 active. AID 493091. inhibition, % at 20 µM;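 active means inhibition above about 50% at 20 µM, limit read from the data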;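 further: plate controls were DMSO wells with enzyme for no effect and wells lacking enzyme for full effect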
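Assay system: SCP-1 catalytic fragment, aa 76-261 | Buffer or medium: Tris acetate buffer pH 5.5 with MgCl2 and Tween-20 | Compound: One concentration, 20 µM, with 1.0% DMSO | Also added: Phospho 17-mer peptide substrate | Signal: Absorbance at 630 nm | Incubation: 45 min enzyme reaction at room temperature | Measure: % inhibition of SCP-1 phosphate liberation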
STEP inh = inhibitors of human striatal-enriched phosphatase STEP; inhibition, % at 20 µM; P54829; recombinant STEP, OMFP fluorogenic substrate, fluorescence; 0.25% of 360,000 active;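 active means inhibition at 20 µM, scaled per plate between control wells, above about 37%, limit read from the data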;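 further: 0% = DMSO with enzyme and substrate and 100% = substrate only without enzyme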
Target sequence (P54829 whole entry, looked up): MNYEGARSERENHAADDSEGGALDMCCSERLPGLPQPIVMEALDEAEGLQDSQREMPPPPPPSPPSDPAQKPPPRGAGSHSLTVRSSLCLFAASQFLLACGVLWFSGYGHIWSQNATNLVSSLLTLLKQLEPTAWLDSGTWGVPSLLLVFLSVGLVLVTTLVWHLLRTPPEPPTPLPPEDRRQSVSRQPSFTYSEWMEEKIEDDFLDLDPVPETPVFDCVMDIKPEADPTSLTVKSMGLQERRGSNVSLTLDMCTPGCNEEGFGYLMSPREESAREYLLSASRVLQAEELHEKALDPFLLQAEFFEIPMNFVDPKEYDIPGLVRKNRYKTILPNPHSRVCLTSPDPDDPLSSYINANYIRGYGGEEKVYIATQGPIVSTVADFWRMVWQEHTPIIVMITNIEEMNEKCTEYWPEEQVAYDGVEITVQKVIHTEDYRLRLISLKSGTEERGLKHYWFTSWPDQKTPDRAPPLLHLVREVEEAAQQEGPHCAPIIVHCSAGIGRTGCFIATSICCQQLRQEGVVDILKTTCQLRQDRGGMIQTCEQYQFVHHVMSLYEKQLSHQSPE
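material = STEP tyrosine phosphatase | reagent = fluorogenic phosphatase substrate OMFP at 25 µM final | doses = single compound dose of 20 µM, 1% DMSO final | schedule = 20 min reaction, room temperature, in the dark | measured by = fluorescence, 480/540 nm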
Beacon interf DR = counter-screen for DNMT1 inhibitors: spectral interference, dose response; shares compounds with DNMT1 inh; molecular beacon fluorescence; IC50, µM; 200 tested, under 10 active; AID 602382; call rule not given here
DNMT1 inh conf = confirmation of human DNMT1 inhibitors; shares compounds with DNMT1 inh; DNMT1 molecular beacon HinP1I cleavage, fluorescence; inhibition, % at 10 µM; 8% of 2,300 active; AID 602385;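 active means average inhibition of at least 30% in the single-concentration confirmation test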
Beacon interf = beacon fluorescence artifact counter-screen | shares compounds with DNMT1 inh | DNMT1 molecular beacon spectral interference counterscreen, fluorescence 485/520 | activation (fluorescence interference), % at 10 µM | 1% of 2,300 active | AID 602387;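 active means activation of at least 30% at 10 µM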;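 further: DNMT1 catalytic domain with a HinP1I cleavage step and a FAM/dabcyl DNA beacon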
The depositor's hits bear a star; . = no result given. A selection: hits, their analogues and other compounds. The true share with any hit is near 1.7%.

SMILES | DNMT1 inh | LMPTP block | SUMO1 PPI mod | Scp1 inh | STEP inh | DNMT1 inh conf | Beacon interf | others
Cc1cccc(OCC(=O)Nc2cccc(-c3nnc(-c4ccccc4)o3)c2)c1C | 57.1* | -0.2 | 1.9 | 2.1 | -0.8 | -2.1 | -3.4
CCOC(=O)C1CCN(C(=O)c2ccc3nc(-c4ccc(OC)cc4)c(-c4ccc(OC)cc4)nc3c2)CC1 | -7.9 | 10.4 | -39.5 | -5.3 | 3.9 | . | .
COc1ccc(N=c2oc3c(OC)cccc3cc2C(=O)NCc2ccco2)cc1OC | -13.9 | 1.6 | -20.2 | 21.5 | 3.3 | . | .
O=C(Nc1ccc(N2CCCC2)cc1)c1ccc(Br)cc1 | 57.5* | 8.9 | -54.1 | -0.6 | 1.6 | 12.9 | -5.8
COc1ccc(S(=O)(=O)N2CCN(C(=O)C3COc4ccccc4O3)CC2)cc1 (centres undefined) | 95.3* | 55.8* | 18.9 | 64.1* | 34.9 | 53.7* | 2.3 | Beacon interf DR=>99
CCS(=O)(=O)C1=NN2C(=N)/C(=C\c3ccc(SCc4ccco4)o3)C(=O)N=C2S1 | 99.3* | 42.0 | 50.3* | 76.6* | 14.3 | 50.5* | 0.8 | Beacon interf DR=>99
COC(=O)c1ccc(C)c(NC(=O)CCCN2C(=O)CN(C)C2=O)c1 | -3.5 | -2.3 | 1.6 | 1.9 | 0.7 | . | .
Cc1ccc(-c2cc(-c3ccccc3O)nc(N/N=C/c3cccnc3)n2)cc1 | 51.7* | 2.1 | 3.7 | -3.0 | 1.8 | -0.7 | -4.0
O=C(/C=C/[C@H]1O[C@@H](n2ccc(=O)[nH]c2=O)[C@H](O)[C@@H]1O)NCCCc1ccccc1 | 79.5* | -3.0 | 1.6 | . | -4.3 | 1.1 | 3.2
O=C(Nc1cc(Cl)ccc1N1CCOCC1)c1ccncc1 | 80.2* | -0.9 | 2.1 | 5.8 | -1.3 | 7.7 | 8.6
COc1ccc2nc(/C(C#N)=C\c3ccc(Oc4ccc([N+](=O)[O-])cn4)cc3)[nH]c2c1 | 57.3* | 3.2 | -3.4 | -2.7 | 2.5 | 1.9 | 2.2
Cc1ccccc1C(=O)Nc1ccc(C(=O)NNC(=O)CCCOc2ccc(Cl)cc2Cl)cc1 | 10.8 | 17.9 | -1.9 | 28.3 | 0.9 | . | .
Cc1cccc(NC(=O)CSc2nc(N)c(NC(=O)c3ccccc3F)c(=O)[nH]2)c1 | 0.6 | -0.3 | 10.7 | -2.4 | -0.6 | . | .
Cc1ccc(S(=O)(=O)N2CCOCC2)cc1C(=O)N1CCN(c2ccc(C(F)(F)F)cn2)CC1 | 8.2 | 3.1 | 1.3 | 19.8 | 2.0 | . | .
CCOC(=O)c1c(N)n(C2CC(C)(C)NC(C)(C)C2)c2nc3ccccc3nc12 | 28.7 | 2.9 | -10.3 | -5.5 | 0.1 | . | .
CCC1Oc2ccc(C)cc2N(CC(=O)NCCCN2CCOCC2)C1=O (centres undefined) | 1.9 | -0.8 | 3.5 | 0.1 | -1.5 | . | .
CC1(C(=O)Nc2ccc3c(c2)OCO3)CCN1C(=O)c1ccco1 (centres undefined) | -1.0 | -2.0 | 1.5 | . | 2.0 | . | .
Cc1cc(Br)cn2c(Cc3ccsc3)c(-c3ccco3)nc12 | 51.7* | 6.5 | 7.7 | . | 1.0 | 2.6 | 1.7
CC1=CC(C)[C@@H]2COC(c3ccc(O)cc3)[C@H]1C2C (some centres undefined) | -16.3 | 0.5 | 0.2 | -7.0 | 0.6 | . | .
COc1ccc(-c2nc3c4ccccc4ccn3c2Cc2ccccc2C(F)(F)F)cc1OC | -10.3 | 7.0 | -3.7 | . | 4.0 | . | .
COCCN(C(=O)COC(=O)CCC1CCCCC1)c1c(N)n(Cc2ccccc2)c(=O)[nH]c1=O | 3.5 | -1.6 | -5.7 | . | 2.0 | . | .
CN(C)S(=O)(=O)c1cccc(NC(=O)COC(=O)/C=C/c2ccc(Br)o2)c1 | 12.4 | 20.1 | -21.7 | 40.1 | 5.8 | . | .
COc1ccc(C(C(=O)NCc2ccccc2)n2c(-c3ccccn3)nc3ccccc32)cc1 (centres undefined) | . | 0.4 | -2.4 | . | . | . | .
CCCC(=O)c1ccc(OCc2cn(CC(=O)c3ccc(O)cc3)nn2)cc1 | 52.2* | -0.6 | 0.4 | -5.0 | -0.9 | 3.1 | -1.3
